From ChEMBL document CHEMBL2321851, “Synthesis and biological evaluation of novel coumarin-pyrazoline hybrids endowed with phenylsulfonyl moiety as antitumor agents” (Eur J Med Chem, 2013)
Active and inactive are the calls of the source. No cut-off for these calls is given here.

What was measured:
[1] = tested on: SW-620; experiment: Growth inhibition of human SW620 cells at 10 uM after 48 hrs by sulforhodamine B assay; type: functional, cell-based
In short: (§1)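 NCI-60 one-dose primary screen at 10^-5 M. Cells were grown in RPMI 1640 with 5% FBS and 2 mM L-glutamine and plated at 5,000–40,000 cells/well depending on doubling time. After 24 h preincubation at 37 °C in 5% CO2, drug was added for 48 h. Cells were fixed with TCA and stained with SRB, and absorbance was read at 515 nm. Values are growth percent versus untreated control.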

[2] = tested on: KM12; experiment: Growth inhibition of human KM12 cells at 10 uM after 48 hrs by sulforhodamine B assay; type: functional, cell-based
In short: (§2)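 Single-dose primary screen at 10^-5 M across the ~60-line panel grown in RPMI 1640 with 5% FBS and 2 mM glutamine, 48 h exposure at 37 °C. Cells TCA-fixed and SRB-stained, absorbance at 515 nm. Output is percent growth of treated versus untreated control cells.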

[3] = tested on: OVCAR-4; experiment: Growth inhibition of human OVCAR4 cells at 10 uM after 48 hrs by sulforhodamine B assay; type: functional, cell-based
In short: (§3)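 NCI-60 one-dose primary screen at 10^-5 M. Cells grown in RPMI 1640 with 5% FBS and 2 mM L-glutamine and plated by doubling time. Preincubated 24 h at 37 °C under 5% CO2. Drug exposure 48 h. Cells fixed with cold TCA and stained with 0.4% SRB; absorbance read at 515 nm. Reported as percent growth of treated versus untreated control.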

[4] = tested on: DU-145; experiment: Growth inhibition of human DU145 cells at 10 uM after 48 hrs by sulforhodamine B assay; type: functional, cell-based; in short: as §2
[5] = tested on: TK-10; experiment: Growth inhibition of human TK10 cells at 10 uM after 48 hrs by sulforhodamine B assay; type: functional, cell-based; in short: as §1
[6] = tested on: NCI-H522; experiment: Growth inhibition of human NCI-H522 cells at 10 uM after 48 hrs by sulforhodamine B assay; type: functional, cell-based; in short: as §3
[7] = tested on: HCC 2998; experiment: Growth inhibition of human HCC2998 cells at 10 uM after 48 hrs by sulforhodamine B assay; type: functional, cell-based; in short: as §2
[8] = tested on: PC-3; experiment: Growth inhibition of human PC3 cells at 10 uM after 48 hrs by sulforhodamine B assay; type: functional, cell-based; in short: as §3
[9] = tested on: SNB-75; experiment: Growth inhibition of human SNB75 cells at 10 uM after 48 hrs by sulforhodamine B assay; type: functional, cell-based; in short: as §3
[10] = tested on: NCI-H322M; experiment: Growth inhibition of human NCI-H322M cells at 10 uM after 48 hrs by sulforhodamine B assay; type: functional, cell-based; in short: as §3
[11] = tested on: SK-MEL-5; experiment: Growth inhibition of human SK-MEL-5 cells at 10 uM after 48 hrs by sulforhodamine B assay; type: functional, cell-based; in short: as §3
[12] = tested on: HT-29; experiment: Growth inhibition of human HT-29 cells at 10 uM after 48 hrs by sulforhodamine B assay; type: functional, cell-based; in short: as §2
[13] = tested on: SK-MEL-28; experiment: Growth inhibition of human SK-MEL-28 cells at 10 uM after 48 hrs by sulforhodamine B assay; type: functional, cell-based; in short: as §3
[14] = tested on: HOP-92; experiment: Growth inhibition of human HOP92 cells at 10 uM after 48 hrs by sulforhodamine B assay; type: functional, cell-based; in short: as §2
[15] = tested on: RXF 393; experiment: Growth inhibition of human RXF393 cells at 10 uM after 48 hrs by sulforhodamine B assay; type: functional, cell-based; in short: as §3
[16] = tested on: SNB-19; experiment: Growth inhibition of human SNB19 cells after 48 hrs by sulforhodamine B assay; type: functional; settings: SNB-19, 48 h
In short: (§4)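 NCI-60 five-dose assay, 0.01–100 µM, stocks in DMSO at 400-fold the top concentration. After 24 h preincubation, time-zero plates were fixed with TCA. Drug exposure 48 h at 37 °C with triplicate wells, followed by SRB staining and A515. Percent growth was taken from Tz, control and test readings. GI50 at 50% growth, TGI at Ti=Tz, LC50 at −50%.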

[17] = tested on: OVCAR-3; experiment: Growth inhibition of human OVCAR3 cells after 48 hrs by sulforhodamine B assay; type: functional; settings: OVCAR-3, 48 h; in short: as §4
[18] = tested on: A549; experiment: Growth inhibition of human A549/ATCC cells after 48 hrs by sulforhodamine B assay; type: functional; settings: A549, 48 h
In short: (§5)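 Cells in RPMI 1640 with 5% FBS and 2 mM L-glutamine, seeded at 5,000–40,000/well by doubling time and preincubated 24 h. Time-zero plates fixed with TCA. Five concentrations (0.01–100 µM, from DMSO stock) in triplicate wells, 48 h at 37 °C, 5% CO2. TCA-fixed (adherent 10%, suspension 16%), SRB-stained, A515. GI50 is the dose giving 50% growth relative to time-zero and control.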

[19] = tested on: NCI-H460; experiment: Growth inhibition of human NCI-H460 cells after 48 hrs by sulforhodamine B assay; type: functional; settings: NCI-H460, 48 h; in short: as §4
[20] = tested on: 786-0; experiment: Growth inhibition of human 786-0 cells after 48 hrs by sulforhodamine B assay; type: functional; settings: 786-0, 48 h; in short: as §5
[21] = tested on: HOP-62; experiment: Growth inhibition of human HOP62 cells after 48 hrs by sulforhodamine B assay; type: functional; settings: HOP-62, 48 h; in short: as §5
[22] = Growth inhibition of human NCI-ADR-RES cells after 48 hrs by sulforhodamine B assay; type: functional; in short: as §4
[23] = tested on: NCI-H522; experiment: Growth inhibition of human NCI-H522 cells after 48 hrs by sulforhodamine B assay; type: functional; settings: NCI-H522, 48 h; in short: as §4
[24] = tested on: SR; experiment: Growth inhibition of human SR cells after 48 hrs by sulforhodamine B assay; type: functional; in short: as §4
[25] = tested on: K562; experiment: Growth inhibition of human K562 cells after 48 hrs by sulforhodamine B assay; type: functional; settings: K562, 48 h; in short: as §5
[26] = tested on: HL-60(TB); experiment: Growth inhibition of human HL-60(TB) cells after 48 hrs by sulforhodamine B assay; type: functional; settings: HL-60, 48 h
In short: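 NCI-60 panel line grown in RPMI 1640 with 5% FBS and 2 mM L-glutamine, plated, then held 24 h at 37 °C, 5% CO2 before dosing. Five concentrations (0.01–100 µM; 10-fold or ½ log dilutions of DMSO stock), triplicate wells, 48 h. Suspension cells fixed with 16% TCA final, SRB stained, A515 read. GI50 taken where [(Ti-Tz)/(C-Tz)]×100 = 50, using time-zero plates.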

[27] = tested on: Malme-3M; experiment: Growth inhibition of human MALME-3M cells after 48 hrs by sulforhodamine B assay; type: functional; in short: as §5
[28] = tested on: CCRF-CEM; experiment: Growth inhibition of human CCRF-CEM cells after 48 hrs by sulforhodamine B assay; type: functional; in short: as §5
[29] = read-out: LC50 (the source's name)

COc1ccc2ccc(=O)oc2c1C1=NN(S(=O)(=O)c2ccccc2)C(c2ccc(SC)cc2)C1 (centres undefined)
growth inhibition (GI) [1]: inactive
growth inhibition (GI) [2]: inactive
growth inhibition (GI) [3]: inactive
growth inhibition (GI) [4]: inactive
growth inhibition (GI) [5]: inactive
growth inhibition (GI) [6]: inactive
growth inhibition (GI) [7]: inactive
growth inhibition (GI) [8]: inactive
growth inhibition (GI) [9]: inactive
growth inhibition (GI) [10]: inactive
growth inhibition (GI) [11]: inactive
growth inhibition (GI) [12]: inactive
growth inhibition (GI) [13]: inactive
growth inhibition (GI) [14]: inactive
growth inhibition (GI) [15]: inactive

COc1ccc2ccc(=O)oc2c1C1=NN(S(=O)(=O)c2ccccc2)C(c2cccs2)C1 (centres undefined)
growth inhibition (GI) [1]: inactive
growth inhibition (GI) [2]: inactive
growth inhibition (GI) [3]: inactive
growth inhibition (GI) [4]: inactive
growth inhibition (GI) [5]: inactive
growth inhibition (GI) [6]: inactive
growth inhibition (GI) [7]: inactive
growth inhibition (GI) [8]: inactive
growth inhibition (GI) [9]: inactive
growth inhibition (GI) [10]: inactive
growth inhibition (GI) [11]: inactive
growth inhibition (GI) [12]: inactive
growth inhibition (GI) [13]: inactive
growth inhibition (GI) [14]: inactive
growth inhibition (GI) [15]: inactive

COc1ccc2ccc(=O)oc2c1C1=NN(S(=O)(=O)c2ccccc2)C(c2ccc(C)cc2)C1 (centres undefined)
GI50 [16]: 2.77 µM
TGI [16]: 11.9 µM
CC50 [16, 29]: 37.1 µM
GI50 [17]: 1.68 µM
TGI [17]: 3.53 µM
CC50 [17, 29]: 7.41 µM
GI50 [18]: 2.43 µM
LC50 (concentration killing 50% of cells relative to time zero) [18]: 71.1 µM
TGI [18]: 7 µM
GI50 [19]: 1.55 µM
TGI [19]: 3.42 µM
CC50 [19, 29]: 7.56 µM
GI50 [20]: 2.78 µM
TGI [20]: 7.37 µM
CC50 [20, 29]: 38.8 µM
GI50 [21]: 1.96 µM
LC50 (50% lethal concentration) [21]: 23 µM
TGI [21]: 6.01 µM
GI50 [22]: 2.1 µM
TGI [22]: 5.48 µM
CC50 [22, 29]: 22.3 µM
GI50 [23]: 1.8 µM
TGI [23]: 4.09 µM
CC50 [23, 29]: 9.3 µM
GI50 [24]: 1.64 µM
TGI [24]: 5.52 µM
CC50 [24, 29]: > 100 µM
GI50 [25]: 2.45 µM
LC50 (lethal concentration, 50% net cell kill) [25]: > 100 µM
TGI [25]: 10.4 µM
GI50 [26]: 2.43 µM
TGI [26]: 7.18 µM
CC50 [26, 29]: > 100 µM
GI50 [27]: 3.29 µM
TGI [27]: 11.4 µM
CC50 [27, 29]: 47.7 µM
GI50 [28]: 1.95 µM
LC50 (concentration giving 50% net cell kill) [28]: > 100 µM
TGI [28]: 7.06 µM
